Compound activity: PubChem, several laboratories
PKD1 inh – inhibitors of human PKD1 kinase, biochemical, fluorescence polarization; Serine/threonine-protein kinase D1 (Homo sapiens), Q15139; actives 0.056% (n = 200,000); inhibition, % (concentration not given with the values); PKD1 kinase fluorescence polarization assay; in the data active means inhibition above about 50%
Arbovirus inh – antivirals against arbovirus infection, primary screen, cell-based, full library, 10K replicate subset. inhibition, % at 10 µM. actives 0.37% (n = 200,000). arbovirus infection cell-based antiviral screen; in the data active means inhibition above about 30%
TNAP act hiacc – TNAP activators at high phosphate acceptor level, primary screen, biochemical, luminescence, uHTS; Alkaline phosphatase, tissue-nonspecific isozyme (Homo sapiens), P05186; activation factor at 20 µM; purified TNAP, CDP-star luminescence, 1 M DEA, 30 min; active compounds read high; 0 = EDTA background, 1 = DMSO-only activity; 200,000 tested, under 10 active;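 active means activation factor at least 2 at 20 µM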
Target sequence (P05186 whole entry, looked up): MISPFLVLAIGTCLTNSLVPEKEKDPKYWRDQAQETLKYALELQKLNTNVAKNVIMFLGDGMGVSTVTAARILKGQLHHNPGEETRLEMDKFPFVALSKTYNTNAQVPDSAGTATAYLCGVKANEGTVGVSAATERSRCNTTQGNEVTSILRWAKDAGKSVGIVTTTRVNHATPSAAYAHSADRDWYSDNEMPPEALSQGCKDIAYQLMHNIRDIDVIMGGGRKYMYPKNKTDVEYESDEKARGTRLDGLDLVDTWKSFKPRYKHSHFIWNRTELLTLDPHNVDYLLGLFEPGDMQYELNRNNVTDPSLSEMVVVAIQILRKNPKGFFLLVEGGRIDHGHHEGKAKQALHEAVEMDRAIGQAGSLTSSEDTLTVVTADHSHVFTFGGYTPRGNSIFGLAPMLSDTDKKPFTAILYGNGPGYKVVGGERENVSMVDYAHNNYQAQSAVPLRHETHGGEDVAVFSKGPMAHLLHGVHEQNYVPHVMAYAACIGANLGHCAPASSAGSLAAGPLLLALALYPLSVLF
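Dosing: 20 µM single point. System: human TNAP. Amount: TNAP 1/800 final. Incubation: 30 min, room temperature. Read-out: TNAP activation factor scaled between EDTA and DMSO control wells. Signal: luminescence from CDP-star hydrolysis. Medium: 1 M DEA, pH 9.8, Mg2+, Zn2+. Control set: EDTA negative control, DMSO positive control.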
TNAP inh hi DEA – human TNAP enzyme inhibitors, primary screen, biochemical, luminescent, high phosphate acceptor level, uHTS; actives 0.03% (n = 200,000); purified TNAP, CDP-star luminescence, 1 M DEA; Alkaline phosphatase, tissue-nonspecific isozyme (Homo sapiens), P05186; inhibition, % at 20 µM;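 active means over 50% inhibition of tissue-nonspecific alkaline phosphatase at 20 µM in the single-dose screen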;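 further: plate controls were DMSO wells for no effect and EDTA-quenched wells as full inhibition for full effect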
TNAP inh noacc – human TNAP enzyme inhibitors, primary screen, biochemical, luminescent, no phosphate acceptor, uHTS. Alkaline phosphatase, tissue-nonspecific isozyme (Homo sapiens), P05186. purified TNAP, CDP-star luminescence, 30 min. inhibition, % at 20 µM. actives 0.26% (n = 200,000). AID 1012, 2008;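 active means tissue-nonspecific alkaline phosphatase inhibition above about 50% at 20 µM in the single-dose screen, limit read from the data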;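 further: 0% = DMSO negative control and 100% = EDTA positive control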
An asterisk follows results filed as active. In the library only some 0.72% were active in any assay of this set; here they are far more common.

SMILES	PKD1 inh	Arbovirus inh	TNAP act hiacc	TNAP inh hi DEA	TNAP inh noacc
Cc1nn(-c2ccccc2)c(C)c1/C=N/NC(=O)c1cc(-c2ccccc2)n[nH]1	-3	2	0.8	22	98*
Cc1nc2c3cnn(-c4ccc(C)c(C)c4)c3ncn2n1	-3	1	1	2	81*
NS(=O)(=O)c1cccc(NC(=S)NC(=O)c2cccc([N+](=O)[O-])c2)c1	5	1	0.9	7	70*
CC1=C(C#N)C(=O)NC(=O)/C1=C\c1ccc(-c2cc(C)c(C)cc2[N+](=O)[O-])o1	1	34*	1	-1	-6
O=C(O)c1cc(-c2ccccc2)n[nH]1	8	3	1	2	86*
CC(C)Cc1csc(NC(=O)c2ccc(Cl)cc2)c1C(=O)O	6	22	1	1	0
CCCCNC(=O)CSc1nc2ccsc2c(=O)n1CCCC(=O)NCCc1ccc(S(N)(=O)=O)cc1	-11	-7	1	4	3
Cc1ccccc1S(=O)(=O)Nc1ncnc2scc(-c3ccccc3)c12	4	58*	1	-1	-4
COc1c(Cl)cc(Cl)cc1CNc1ccc(S(N)(=O)=O)cc1	6	-9	1	1	-4
C=CCNC(=O)/C(C#N)=C\c1cc(Cl)c(O)c(OCC)c1	-9	-20	0.8	16	15
CCOC(=O)c1c(NC(=O)CSc2ccccc2C(=O)O)sc(C)c1C	-3	33*	1	-3	-4
COc1cc2c(cc1OC)C(c1cccs1)N(C(=S)NC(C)C)CC2 (stereo not given)	-2	0	1.1	-5	-5
Cc1[nH]c2ccccc2c1C(=O)CSc1nc2ncc(Cl)cc2[nH]1	-2	-6	1	1	58*
CCCCc1nc(SCC(=O)Nc2ccc(S(N)(=O)=O)cc2)n[nH]1	-7	-2	1	-1	60*
CCOc1ccc(C2C=C(c3ccc(C)cc3)Nc3ncnn32)cc1 (stereo not given)	-12	32*	1	-4	-7
CCOc1c(Cl)cc(C(=O)Nc2ccccc2C(=O)O)cc1Cl	-4	43*	1	1	-5
CSc1nc2ccc(NS(=O)(=O)c3ccc4c(c3)OCCO4)cc2s1	12	32*	1	-4	-10
COc1cc(/C=C2/C(=O)c3cccc([N+](=O)[O-])c3C2=O)c(Br)cc1O	1	-33	0.6	35	66*
CCOc1ccc2nc(NC(=O)CSc3nc(-c4ccccc4)c(C#N)c(=O)[nH]3)sc2c1	5	62*	1	-1	-6
CCCCCCn1c(=O)c(-c2ccccc2)c(O)c2ccccc21	3	54*	1.1	-6	-10
COc1ccc(C(=O)Nc2cc(C(=O)O)cc(C(=O)O)c2)cc1Cl	-1	-1	1.1	-7	-8
Cc1ccc(CSc2nnc(NC(=O)C3COc4ccccc4O3)s2)cc1 (stereo not given)	-11	56*	1	4	9
Oc1cc2c(cc1O)C1c3ccc(O)c(O)c3OCC1(O)C2 (stereo not given)	-1	2	0.7	34	87*
COc1ccccc1C1C2=C(N=c3s/c(=C/c4cccc(OCC(=O)O)c4)c(=O)n31)c1ccccc1CC2 (stereo not given)	-10	41*	1	-1	4
COc1cc(/C=C(\C#N)c2nc3ccccc3s2)cc([N+](=O)[O-])c1O	1	36*	0.7	34	37
SMILES	PKD1 inh	Arbovirus inh	TNAP act hiacc	TNAP inh hi DEA	TNAP inh noacc
O/N=C/C1=C(Cl)c2ccccc2CC1	-6	19	1	-4	-4
CCOc1cccc(-c2cc(C(=O)NN)[nH]n2)c1	5	-8	1	-1	-7
CCOc1ccc(-c2cc(C(=O)OC)[nH]n2)cc1	-6	6	1.1	-6	85*
COc1ccc([N+](=O)[O-])cc1NC(=O)c1ccc(Br)s1	0	-3	1	-4	-14
O=C(CN(c1ccccc1)S(=O)(=O)c1ccccc1[N+](=O)[O-])Nc1ccccc1C(=O)N1CCOCC1	8	2	1	2	-6
CCCc1cc(-c2n[nH]c(C)c2-c2ccc(C(=O)OCC)o2)c(O)cc1O	-8	-4	1	-3	-6
O=C(/C=C/c1ccc2c(c1)OCCCO2)c1ccc2ccccc2c1O	5	32*	0.9	10	14
CCOc1ccc(/C=N/NC(=O)c2cc(-c3cccn3C)n[nH]2)cc1	8	1	0.9	7	79*
Cc1ccc(Cl)cc1NC(=S)N1CCC(c2ccccc2)C1 (stereo not given)	-4	-16	1.1	-5	-13
CCCn1c(N)c(NCCN2CCOCC2)c(=O)[nH]c1=O	-2	16	1	-4	-8
Cc1cccc(C(=O)Nc2scc(CC(C)C)c2C(=O)O)c1	-4	65*	1	-4	-6
CC1CC(CC(=O)NC(=S)Nc2ccccc2Cl)C(=O)O1 (stereo not given)	1	0	1.1	-5	-14
N#C/C(=C\c1ccc(O)c([N+](=O)[O-])c1)c1nc2ccccc2s1	-7	46*	0.8	25	39
CCCc1cc2c(OC(=O)CC)c(-c3ccc(C(=O)OCC)o3)c(=O)oc2cc1OC	7	58*	1	-4	-14
CCOc1cccc(-c2csc(C3COc4ccccc4O3)n2)c1 (stereo not given)	15	4	1	3	-11
COc1cccc(NC(=O)c2cc([N+](=O)[O-])ccc2NCc2cccnc2)c1	-1	-11	0.9	8	-4
COC(=O)c1cc(-c2ccc(OC)cc2)n[nH]1	0	-1	1	-5	94*
CCOC(=O)c1cc(-c2ccc(C)o2)n[nH]1	-5	0	1	0	68*
COc1ccc(Cl)cc1N(CC(=O)NCC(C)C)S(=O)(=O)c1ccc(C)c([N+](=O)[O-])c1	1	-2	1	-1	-49
C/C(=N\OCC(=O)Nc1ccc(F)c(F)c1F)c1cc2ccccc2o1	10	8	1	-2	4
COc1ccc(-c2nc(-c3cccc([N+](=O)[O-])c3O)cc(=O)o2)cc1OC	-10	-4	0.9	12	2
Cc1ncoc1C(=O)Nc1cccc(Cl)c1C	-11	3	1	-4	-6
CC(C)c1ccc(/C=C2\NC(=S)N(Cc3cccnc3)C2=O)cc1	8	-5	1	-5	-4
Cn1cccc1-c1cc(C(=O)N2CCc3c([nH]c4ccccc34)C2c2ccccn2)[nH]n1 (stereo not given)	0	1	1	-3	18
